Results: PMC2929396 (Chemistry & biology, 2010)
Read-outs that look alike come from different tables or passages of the source.

How the values were obtained:
DPAP1 [1] = molecular target: T1, DPAP1 (Plasmodium falciparum, UniProt Q8IIJ9); assay: DPAP1 specific fluorogenic assay; type: biochemical
T1 sequence (Q8IIJ9 370-599 limits assumed): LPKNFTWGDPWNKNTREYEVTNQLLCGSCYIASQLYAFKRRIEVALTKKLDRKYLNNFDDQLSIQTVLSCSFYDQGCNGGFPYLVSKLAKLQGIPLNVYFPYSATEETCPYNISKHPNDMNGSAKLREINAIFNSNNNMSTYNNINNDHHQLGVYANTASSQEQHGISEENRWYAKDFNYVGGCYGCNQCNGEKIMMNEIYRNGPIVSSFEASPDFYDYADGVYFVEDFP
T1 sequence (Q8IIJ9 28-209 limits assumed): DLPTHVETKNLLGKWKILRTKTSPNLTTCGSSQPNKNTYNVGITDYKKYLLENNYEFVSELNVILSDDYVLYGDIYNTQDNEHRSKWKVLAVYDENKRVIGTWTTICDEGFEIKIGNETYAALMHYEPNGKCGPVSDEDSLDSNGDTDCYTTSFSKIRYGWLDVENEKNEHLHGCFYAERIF
T1 sequence (Q8IIJ9 600-700 limits assumed): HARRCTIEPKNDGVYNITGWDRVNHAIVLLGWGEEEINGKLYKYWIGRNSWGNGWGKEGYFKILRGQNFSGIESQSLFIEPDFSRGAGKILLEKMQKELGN
Summary of the method: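 DPAP1 activity was assayed at 25 °C in pH 5.5 acetate buffer with 1% parasite lysate and 10 µM (Pro-Arg)2-Rho. Turnover was read for 5 min (ex 492/em 523 nm). Lysates were pretreated with inhibitor for set times (0.1–2 h). IC50 came from dose response fits. For ki, v/v0 relative to DMSO was fitted to a simple irreversible inhibitor model.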

DPAP1 [2] = molecular target: T1, DPAP1; type: biochemical
Summary of the method: (§1)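 Trophozoite or merozoite lysates, or intact schizonts, were used in acetate buffer (50 mM sodium acetate, 5 mM MgCl2, 5 mM DTT, pH 5.5). Lysates were preincubated 30 min with 10 µM inhibitor, then labeled 1 h. FY01 labeled DPAPs (fluorescent SDS-PAGE scan) and 125I-DCG04 labeled falcipains (autoradiography). Loss of band signal indicated inhibition, and IC50s came from quantified gel bands.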

P. falciparum [3] = assay: P. falciparum replication assay; type: cell-based, Plasmodium falciparum; conditions: read-out: EC50Pot; standard 75 h replication assay, ring stage D10 parasites
Summary of the method: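 D10 parasites were synchronized by 70% Percoll schizont harvest, a 1 h invasion window and sorbitol. Ring-stage cultures (~2% parasitemia, 0.5% hematocrit) were treated with compound for ~75 h, until DMSO controls reached schizonts. Infected versus uninfected RBCs were counted by FACS. EC50Pot was fitted to a dose response curve.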

P. falciparum [4] = assay: Replication assay after 1h treatment and washout; type: cell-based, Plasmodium falciparum; conditions: 1h treatment at different life cycle stages
Summary of the method: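 Tightly synchronized parasites were exposed 1 h to inhibitor or DMSO at 1, 10, 18, 30, 38 or 46 h post-invasion. They were then washed 3× and cultured until progeny in DMSO controls reached schizonts (~80 h p.i.). Parasitemia was read by FACS from 3 independent measurements, reported as standard error.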

[5] = Stability after overnight incubation in mouse serum; type: in vitro ADME; conditions: 37 °C
Summary of the method: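 Inhibitor was incubated overnight at 37 °C in mouse serum. Remaining potency was tested as the ability to block FY01 labeling of DPAP1 in parasite lysates, run before and after serum exposure.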

DPAP3 = assay: Competition assay with activity-based probe FY01, DPAP3 labeling; type: biochemical, Plasmodium falciparum; conditions: parasite lysates
Summary of the method: as §1

FPs (FP2/3) = assay: Competition assay with activity-based probe 125I-DCG04, falcipain labeling; type: biochemical, Plasmodium falciparum; conditions: parasite lysates
Summary of the method: as §1

P. falciparum [6] = assay: Phenotypic effects in Geimsa-stained thin blood smears; type: cell-based, Plasmodium falciparum; conditions: schizonts treated 24 h
Summary of the method: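 Synchronous schizont-stage cultures were exposed to inhibitor for 24 h across increasing concentrations. Morphology was assessed on Giemsa-stained thin blood smears.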

[7] = ref personal communication, David Percival, Merck; cited from earlier work
[8] = tested on: NK65 P. berghei parasites; assay: P. berghei mouse model of malaria, parasitemia; type: in vivo, Balb/c mice; conditions: Figure S2
[9] = Compound toxicity and pharmacokinetics in mice; type: in vivo; conditions: Figure S2
HFF cells = assay: Cell toxicity, CellTiter-Glo; type: cell-based, human; conditions: ATP production after 24 h treatment of HFF cells with 0.01–100 µM compound
Summary of the method: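 HFF cells were incubated 24 h with inhibitor (0.01–100 µM) or DMSO. Viability was read as ATP by CellTiter-Glo. EC50Tox was obtained by fitting the data to a dose response curve.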

## C[C@H](N)C(=O)N[C@@H](Cc1ccc(I)cc1)C(=O)C=[N+]=[N-] [Ala-4(I)Phe-DMK]
DPAP1 [1]; read-out: IC50DPAP1,1h, 1h, lysates
  IC50: 0.0064 µM
DPAP1 [1]; read-out: IC50DPAP1,2h, 2h treatment of parasite lysates
  IC50: 0.002 µM
DPAP1 [1]; trophozoite lysates incubated with inhibitor 0.1–2h
  second order rate constant of inhibition (ki): 35000 ± 3000 M⁻¹ s⁻¹
DPAP1 [2]; lysates, 30 min with 10 µM inhibitor then 1h FY01
  block of DPAP1 labeling by ABP: efficiently blocked labeling
DPAP1 [2]; other papain fold cysteine proteases of P. falciparum
  selectivity towards DPAP1 over DPAP3 and the FPs: at least 1000 fold
P. falciparum [3]
  EC50: 0.0028 µM
P. falciparum [4]
  sensitivity at trophozoite stage relative to other stages: 10 times
[5]
  ability to inhibit DPAP1 after incubation in mouse serum: lost virtually all of their activity
DPAP3
  inhibition of DPAP3 (ABP labeling): but not FPs or DPAP3
FPs (FP2/3)
  inhibition of FPs (ABP labeling): but not FPs or DPAP3
P. falciparum [6]
  concentration inducing schizont arrest and a FV defect: ≥ 1 µM
[7]
  pharmacokinetic (PK) properties: very poor

## CCC[C@H](N)C(=O)N[C@H](/C=C/S(=O)(=O)c1ccccc1)CCc1ccccc1 [JCP-410]
[8]
  effect in vivo: no effect
[9]
  PK properties: poor

## CCCCC(C(=O)COC(=O)c1c(C)cccc1C)n1cc(C2(N)CCCCC2)nn1 (stereo not shown) [ML4091]
P. falciparum [3]
  EC50: 6 µM
HFF cells
  EC50Tox: 12000 (3000) nM

## CCCCC(C(=O)COc1c(F)c(F)cc(F)c1F)n1cc(C2(N)CCN(C(N)=O)CC2)nn1 (stereo not shown) [ML4154]
P. falciparum [3]
  EC50: 45 µM
HFF cells
  EC50Tox: 30000 (5000) nM

## CCCCC(C(=O)COc1c(F)c(F)cc(F)c1F)n1cc(C2(N)CCNCC2)nn1 (stereo not shown) [ML4162]
P. falciparum [3]
  EC50: 0.22 µM
HFF cells
  EC50Tox: 68000 (4000) nM

## CCCCC(C(=O)COc1c(F)c(F)cc(F)c1F)n1cc(C2(N)CCN(C(C)=O)CC2)nn1 (stereo not shown) [ML4163]
P. falciparum [3]
  EC50: > 100 µM
HFF cells
  EC50Tox: > 100000 nM
